Screening results (PubChem BioAssay)
A selection: hits, their analogues and other compounds. The true share with any hit is near 2.6%.
iPSC survival up: enhancers of single-cell hiPSC survival, primary screen, ATPlite luminescence. 100% = ROCK inhibitor wells, 0% = DMSO. survival enhancement, % at 20 µM. 0.044% of 360,000 active; in the data active = survival enhancement above about 18%;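 also: cells exposed to compounds for 16 hours before the ATP read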
MC4R barr agon: MC4R agonists recruiting beta-arrestin, primary screen, cell-based, luminescence, agonist arm of biased-ligand search; U2OS MC4R beta-arrestin complementation; percent of melanotan II response, DMSO zero; activation, % at 8.9 µM; 0.98% of 360,000 active;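 active = activation above a per-plate cutoff, the mean activation of sample wells on that plate plus 3 SD, cut at about 8% in these data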
Target sequence (P32245 whole entry, looked up): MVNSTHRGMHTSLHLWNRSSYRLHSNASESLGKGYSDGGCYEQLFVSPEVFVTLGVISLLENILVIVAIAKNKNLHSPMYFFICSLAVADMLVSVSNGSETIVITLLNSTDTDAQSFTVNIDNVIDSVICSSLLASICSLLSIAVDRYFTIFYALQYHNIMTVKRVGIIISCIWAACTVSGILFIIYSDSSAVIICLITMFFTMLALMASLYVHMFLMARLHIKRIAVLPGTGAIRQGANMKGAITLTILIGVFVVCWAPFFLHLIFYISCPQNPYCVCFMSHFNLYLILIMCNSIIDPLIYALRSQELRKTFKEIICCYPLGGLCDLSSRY
MC4R antagonist: MC4R antagonists of cAMP signaling, primary screen, cell-based, TR-FRET, antagonist arm of biased-ligand search. MC4R-expressing cells, MTII-stimulated cAMP, LANCE TR-FRET. inhibition, % at 6.5 µM. 0.48% of 360,000 active;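 active = inhibition above its plate's cutoff, the mean of tested wells on that plate plus 3 SD, cut at about 29% in these data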;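 also: 0% = Melanotan II alone and 100% = Melanotan II plus saturating MCL0020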
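System: U2OS-MC4R stable cell line; Technique: Eu-cAMP/anti-cAMP TR-FRET, emission 671 nm; Repeats: single well per compound; Also added: Melanotan II; Dosing: one concentration, 6.5 µM nominal; Schedule: 30-min compound, 1-h challenge, 1-h detection, room temperature.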
Tb MetRS inh: T. brucei MetRS inhibitors, primary screen, biochemical, luminescence; inhibition, % at 11.9 µM; purified T. brucei MetRS, ATP depletion, Kinase-Glo luminescence; 0.4% of 360,000 active;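 active = inhibition above a per-plate cutoff of the control wells' mean inhibition plus 3 SD, cut at about 5.5% in these data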;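 also: 0% = DMSO wells median and 100% = median of wells with control inhibitor compound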
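Material – parasite MetRS enzyme · Medium – HEPES-MgCl2-KCl buffer plus DTT, spermine, BSA, pyrophosphatase · Reagent – ATP, methionine and E. coli bulk tRNA substrates · Times – 15 min enzyme-compound preincubation, 2 h reaction, 10 min detection, 25 °C · Measured by – luminescence of leftover ATP · Evaluation – percent inhibition relative to median high and low control wells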
ABCB6 inh 2: ABCB6 transporter inhibitors, primary screen, K562-ABCB6 cells, flow cytometry, MLPCN library; K562-ABCB6 porphyrin accumulation, 1 h; stronger effect = lower value; 0.19% of 360,000 active; fluorescence ratio to DMSO, % at 10 µM; AID 602162, 2011;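 active = fluorescence ratio to DMSO below 75%, the collection mean minus 3 SD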;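 also: signal is porphyrin accumulated inside mitochondria; 100% equals median channel fluorescence of DMSO control wells; lower ratio means ABCB6 inhibition with less porphyrin fluorescence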
Granule exo inh: LAMP-1 surface exposure blockers, TALL-104 cells – cell-based, flow cytometry, MLPCN library, primary screen. TALL-104 LAMP-1 surface exposure; cells stimulated with thapsigargin and PMA. inhibition, % at 10 µM. 0.66% of 360,000 active;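 active = inhibition above about 55%, limit read from the data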
Granule exo CP1: inhibitors of lytic granule exocytosis, confirmation, TALL-104 cells, flow cytometry, Cherry Pick01 | LAMP-1 externalization; stimulated with PMA plus thapsigargin | 11% of 1,500 active | shares compounds with Granule exo inh | AID 651954, 2012 | inhibition, % at 10 µM; in the data active = inhibition above about 60%;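 also: 0% = stimulated vehicle wells and 100% = unstimulated wells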
The depositor's hits bear a star; ? = inconclusive; . = no result given.

SMILES	iPSC survival up	MC4R barr agon	MC4R antagonist	Tb MetRS inh	ABCB6 inh 2	Granule exo inh	Granule exo CP1
COc1cccc(C(=O)Nc2cc(NC(=O)c3cccs3)ccc2C)c1OC	1	1	-1	0	98	16	.
Cc1cc(C)nc(Sc2ccc(/C=C(\C#N)C(N)=O)o2)n1	4	-2	-5	1	95	1	.
Cc1ccc(CN2CCN(C(=O)CCC(=O)Nc3nnc(C(C)C)s3)CC2)c(C)c1	0	-2	6	1	100	7	.
Cc1ccc(-n2cc(CNCCCn3ccnc3C)c(-c3ccc(F)cc3)n2)cc1	-1	0	8	5	103	57*	2
CCN1CCN(CCCNC(=O)c2ccc3c(c2)NC(=O)/C(=C\c2cccc(C)c2)S3)CC1	-1	-3	4	1	96	20	.
CCOC(=O)C(C(=O)OCC)C(C(=O)OCC)N1CCOCC1 (centres undefined)	-2	2	9	0	91	88*	14
CSCCC(NC(=O)c1ccco1)C(=O)Nc1ccc(C)cn1 (centres undefined)	0	-2	9	0	96	1	.
COCCCNC(=O)C[C@@H]1C[C@@]2(C(=O)OC)CCCCC=C2N(Cc2cccc3ccccc23)C1=O	-1	.	.	-1	91	-3	.
Cc1ccc(C)c(NC(=O)CN(C)C(=O)[C@@H](NC(N)=O)C(C)C)c1	0	0	-3	-1	93	5	.
O=C(CN1CCN(CCC(=O)Nc2ccccc2F)CC1)Nc1ccc(F)cc1	1	1	-4	-2	87	2	.
Cc1ccc(C)c(S(=O)(=O)NCCCc2ccccc2)c1	0	2	16	0	103	58*	-14
Cc1ccc(C)c(NC(=O)c2cc(=O)c3ccccc3o2)c1	0	-2	-21	0	91	-1	.
CN1C(=O)C2(Nc3ccccc3-c3nc4ccccc4n32)c2ccccc21 (centres undefined)	-1	-3	4	0	90	1	.
c1ccc(CNCCC(Cc2ccccc2)c2ccco2)cc1 (centres undefined)	-1	-1	11	0	100	72*	-10
CCOC(=O)C1(CCOc2ccccc2)CCN(Cc2ccc(OC)cc2)CC1	-1	1	3	-1	97	80*	-3
CCOC(=O)C1(CCOc2ccccc2)CCN(Cc2cccc(F)c2)CC1	0	-1	2	-1	93	64*	-12
O=C1CC(Sc2nnnn2-c2ccccc2)C(=O)N1c1cccc(Cl)c1 (centres undefined)	1	0	27	0	96	99*	101*
CC1(C)NC(=O)N(CCC(=O)Nc2ccc(C(C)(C)C)cc2)C1=O	-2	0	6	0	96	0	.
CC(NC(=O)[C@H](C)NC(=O)[C@@H]1CSC2c3ccccc3C(=O)N21)c1ccccc1 (some centres undefined)	0	-2	11	0	103	1	.
Cc1ccc2oc(=O)n(CCOc3ccccc3C)c2c1	0	5	3	1	92	64*	-13
CCC(C)Nc1nc(-c2cccc(OC)c2O)nc2ccccc12 (centres undefined)	2	1	18	0	114	76*	107*
Cc1cc(C)nc(/N=C(\N)Nc2cccc(OCc3ccccc3)c2)n1	0	-2	-10	-1	93	85*	-10
COc1ccc(NC(=O)COc2ccccc2C(=O)NCC(c2ccccc2)N(C)C)cc1Cl (centres undefined)	0	0	15	1	98	66*	-12
NS(=O)(=O)c1ccc(-c2ccc(/C=C3\C(=O)Nc4cc(Cl)ccc43)o2)cc1	0	-1	3	1	102	-1	.
NC(=O)C1CCN(S(=O)(=O)c2ccccc2[N+](=O)[O-])CC1	0	-2	3	0	99	-15	.
SMILES	iPSC survival up	MC4R barr agon	MC4R antagonist	Tb MetRS inh	ABCB6 inh 2	Granule exo inh	Granule exo CP1
O=C(c1ccccc1)c1nn(-c2ccccc2)c(=O)cc1C(F)(F)F	4	4	2	-1	101	-2	.
C=CCn1c(SCC(C)=O)nc2scc(-c3ccc(C)o3)c2c1=O	0	8.3*	0	-1	97	85*	-10
COc1cccc(C(C(=O)NC2CCCCC2)N(C(=O)c2ccco2)c2ccccc2OC)c1 (centres undefined)	0	-2	8	0	95	89*	-7
C(=C\c1ccccc1)/CSc1nnc(-c2cnccn2)n1Cc1ccco1	4	-1	0	-2	103	63*	-9
N#C/C(=C\c1ccc(-c2ccccc2C(=O)O)o1)c1nc2ccccc2[nH]1	0	0	-17	0	106	?	.
O=c1c2[nH]c3ccc(Cl)cc3c2ncn1CCN1CCCCC1	3	-1	0	4	101	8	.
COc1ccc(N(C(=O)c2ccncc2)S(=O)(=O)c2ccc(Cl)cc2)cc1	-1	1	15	-1	98	1	.
CCN(CC)CCCn1c2c(c(SCC(=O)Nc3cccc(C)c3C)nc1=O)CCC2	0	0	-7	0	100	-2	.
COc1ccc(/C=C/C(=O)Nc2cc(C)nn2-c2nc3ccccc3[nH]2)cc1	-2	0	7	-1	95	-1	.
CCCCCc1c(-c2cccc(F)c2)ncn1CCc1ccccc1OC	0	.	.	0	112	56*	68*
COc1cccc(OC)c1C(=O)Oc1ccc2c(c1)O/C(=C\c1ccncc1)C2=O	0	8.6*	6	0	97	60*	12
C/C(N)=C(/C#N)C(=O)COC(=O)c1ccc(OCC2CCCO2)cc1 (centres undefined)	1	-1	9	0	95	-12	.
COc1ccc(OC)c(-c2csc(NC(=O)Cc3ccccc3)n2)c1	0	4	3	-1	100	59*	-13
FC(F)(F)c1cc(CCN2C(=S)NC[C@@H]2CC2CCCCC2)cc(C(F)(F)F)c1	-3	-1	-1	0	97	86*	-10
COc1cc(NC(=O)c2cc(-c3ccco3)on2)c(OC)cc1Cl	2	1	3	0	100	-2	.
